For data set [1], the system named is Staphylococcus aureus. The data set can be described thus: Antimicrobial activity against methicillin-susceptible Staphylococcus aureus ATCC 29213 by broth microdilution method. Format: functional. An outline of the steps: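 Broth microdilution run in triplicate following CLSI guidelines. Isolates were stored at –80°C in double-strength skim milk and subcultured twice on Trypticase soy agar with 5% sheep blood before testing.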

Data set [2] can be described thus: fT>MIC required for stasis inhibition of hospital acquired methicillin-resistant Staphylococcus aureus 56 infection in neutropenic BALB/cAnNCr mouse. It counts as functional. An outline of the steps: (§1)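 Same neutropenic murine pneumonia model, with 24-h lung log10 CFU change (5 mice per group; 1–25 mg/kg s.c., 1–5 times daily). […] ED50, ED80 and stasis exposures were taken from a sigmoid Emax fit for each isolate.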

A short description of data set [3]: Cmax in neutropenic BALB/cAnNCr mouse infected with Staphylococcus aureus at 2.5 mg/kg, sc administered as single dose after 6 hrs of infection. Details: dose 2.5 mg/kg, route subcutaneous. It counts as ADME, organism-based. Conditions: in vivo. The essentials: (§2)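 Female BALB/cAnNCr mice (7-9 weeks, 15-22 g) made neutropenic with cyclophosphamide, 250 mg/kg i.p. on day -4 and 100 mg/kg i.p. on day -1. Infected by oral aspiration of HA-MRSA 56 (10^7 CFU/ml in 3% mucin/saline). Single s.c. dose in sterile water given 6 h post-challenge. Plasma (EDTA, citric acid-stabilized) taken at 0.25-4 h, six mice per time point. Assayed by validated HPLC (LOQ 0.01 µg/ml); one-compartment analysis.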

In data set [4] the test system is Staphylococcus aureus. The data set can be described thus: Antimicrobial activity against methicillin-susceptible Staphylococcus aureus 29213 infected in BALB/cAnNCr mouse assessed as decrease in bacterial density in lungs at 1 to 25 mg/kg, sc administered as 1 to 5 times/day after 24 hrs […] relative to control. It counts as functional. Conditions: route subcutaneous. The essentials:
(§3)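 Female BALB/cAnNCr mice (7–9 weeks) were made neutropenic with cyclophosphamide i.p. at 250 mg/kg on day −4 and 100 mg/kg on day −1. Under isoflurane, mice received an oral inoculum in 3% mucin/saline, with nostrils blocked until aspiration. Drug (1–25 mg/kg s.c., once to five times daily, water vehicle) or sham started 6 h post-inoculation. Lungs were harvested at 24 h, homogenized and plated on blood and Columbia agar at 35°C. Mean log10 CFU/ml was compared with the 0-h untreated baseline; 5 mice per group.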

The nature of data set [5]: fT>MIC required for stasis inhibition of community acquired methicillin-resistant Staphylococcus aureus 146 infection in neutropenic BALB/cAnNCr mouse. Format: functional. An outline of the steps: as §1
Data set [6] in a line: fT>MIC required for stasis inhibition of hospital acquired methicillin-resistant Staphylococcus aureus 152 infection in neutropenic BALB/cAnNCr mouse. It counts as functional. The essentials: as §1
The nature of data set [7]: fT>MIC required for stasis inhibition of Staphylococcus aureus infection in neutropenic BALB/cAnNCr mouse. It counts as functional.
Data set [8] can be described thus: fT>MIC required for 80% inhibition of community acquired methicillin-resistant Staphylococcus aureus 146 infection in neutropenic BALB/cAnNCr mouse. Format: functional. An outline of the steps: as §1
For data set [9], the system named is Staphylococcus aureus. The data set is described as follows: Antimicrobial activity against community acquired methicillin-resistant Staphylococcus aureus 147 infected in BALB/cAnNCr mouse assessed as decrease in bacterial density in lungs at 1 to 25 mg/kg, sc administered as 1 to 5 times/day after 24 hrs […] relative to control. Format: functional. Conditions: route subcutaneous. The essentials: as §3

Data set [10] in a line: Cmax in neutropenic BALB/cAnNCr mouse infected with Staphylococcus aureus at 10 mg/kg, sc administered as single dose after 6 hrs of infection. Format: ADME, organism-based. More on the design: dose 10 mg/kg, route subcutaneous. The following applies: in vivo. An outline of the steps: (§4)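 Neutropenic female mice (cyclophosphamide i.p. 250 mg/kg day −4, 100 mg/kg day −1) with HA-MRSA 56 pneumonia (oral inoculum, 10^7 CFU/ml in 3% mucin). Single s.c. dose in sterile water. Plasma by intracardiac puncture at 0.25–4 h, six mice per time point, stabilized with citric acid. Assayed by validated HPLC (LOQ 0.01 µg/ml). Parameters from one-compartment analysis.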

Data set [11] is described as follows: Elimination half life in neutropenic BALB/cAnNCr mouse infected with Staphylococcus aureus at 25 mg/kg, sc administered as single dose after 6 hrs of infection. Details: dose 25 mg/kg, route subcutaneous. The following applies: in vivo. It counts as ADME, organism-based. The essentials: as §4
The nature of data set [12]: fT>MIC required for 80% inhibition of Staphylococcus aureus infection in neutropenic BALB/cAnNCr mouse. Format: functional.
A short description of data set [13]: Elimination half life in neutropenic BALB/cAnNCr mouse infected with Staphylococcus aureus at 1 mg/kg, sc administered as single dose after 6 hrs of infection. It counts as ADME, organism-based. More on the design: dose 1 mg/kg, route subcutaneous. Conditions: in vivo. The essentials: as §4
Data set [14] can be described thus: fT>MIC required for 80% inhibition of methicillin-susceptible Staphylococcus aureus 25923 infection in neutropenic BALB/cAnNCr mouse. Format: functional.
Data set [15] in a line: Tmax in neutropenic BALB/cAnNCr mouse infected with Staphylococcus aureus at 10 mg/kg, sc administered as single dose after 6 hrs of infection. Format: ADME, organism-based. Details: dose 10 mg/kg, route subcutaneous. The following applies: in vivo. An outline of the steps: as §4
Data set [16] in a line: fT>MIC required for 80% inhibition of hospital acquired methicillin-resistant Staphylococcus aureus 152 infection in neutropenic BALB/cAnNCr mouse. Format: functional. An outline of the steps:
as §1

Data set [17] can be described thus: fT>MIC required for 50% inhibition of community acquired Staphylococcus aureus 147 infection in neutropenic BALB/cAnNCr mouse. It counts as functional.
The nature of data set [18]: AUC (0 to infinity) in neutropenic BALB/cAnNCr mouse infected with Staphylococcus aureus at 2.5 mg/kg, sc administered as single dose after 6 hrs of infection. Format: ADME, organism-based. Details: time infinity, dose 2.5 mg/kg, route subcutaneous. Conditions: plasma. The essentials:
as §2

The nature of data set [19]: Tmax in neutropenic BALB/cAnNCr mouse infected with Staphylococcus aureus at 2.5 mg/kg, sc administered as single dose after 6 hrs of infection. It counts as ADME, organism-based. The following applies: in vivo. Details: dose 2.5 mg/kg, route subcutaneous. The essentials: as §2
A short description of data set [20]: fT>MIC required for 50% inhibition of community acquired Staphylococcus aureus 144 infection in neutropenic BALB/cAnNCr mouse. It counts as functional. The essentials: as §1
The subject of a further data set is Mus musculus. The data set is described as follows: Volume of distribution in neutropenic BALB/cAnNCr mouse infected with Staphylococcus aureus at 25 mg/kg, sc administered as single dose after 6 hrs of infection. Format: ADME, organism-based. More on the design: dose 25 mg/kg, route subcutaneous. Conditions: in vivo. The essentials: as §4
Data set [21] in a line: AUC (0 to infinity) in neutropenic BALB/cAnNCr mouse infected with Staphylococcus aureus at 10 mg/kg, sc administered as single dose after 6 hrs of infection. It counts as ADME, organism-based. More on the design: time infinity, dose 10 mg/kg, route subcutaneous. Conditions: plasma. The essentials:
as §4

The structures appear in SMILES notation. ≈ marks a conversion by molar mass, not a printed value.

By MIC is commonly meant the lowest concentration that inhibits growth of the organism. As usually defined, the Cmax is the highest concentration seen after dosing. For orientation: half-life means the time in which the quantity being followed falls by half. As a reminder, the Tmax is the time from dosing to the highest level. The AUC(0-inf) is total exposure, with the tail of the curve extrapolated. Molecule `Nc1nc(/C(=N/O)C(=O)N[C@@H]2C(=O)N3C(C(=O)O)=C(/C=C4\CCN([C@@H]5CCNC5)C4=O)CS[C@H]23)ns1` [CEFTOBIPROLE] yielded an MIC with Staphylococcus aureus [1] of 0.25 mg/L (≈ 0.468 µM). In addition, the “fT>MIC” value was determined as 13.1% in [2]; 5.6% in [5]; 13.4% in data set [6]; 11% in data set [7]; 6% in data set [8]; 17% in data set [12]. For the same molecule, the “fT>MIC” value in data set [14] is 10.2%; in data set [16], 15.9%; in data set [17], 17.1%; in data set [20], 13.8%. Further, the Cmax was found to be 2.91 µg/mL in data set [3] and 19.8 µg/mL in data set [10]. Moreover, the log10cfu in the data set with Staphylococcus aureus [4] was 3.9; with Staphylococcus aureus [9], 3.2. For the same molecule, the values for the half-life in [11] and in data set [13] were 24 min and 15 min, respectively. Moreover, the values for the Tmax in data set [15] and in [19] were 9 min and 24.6 min, respectively. In addition, the area under the curve AUC(0-inf) in data set [18] turned out to be 2.57 µg·h/mL; in data set [21], 15.8 µg·h/mL. The Vd in the data set on Mus musculus is 0.41 L/kg.

The record behind these values is ChEMBL document CHEMBL1275429, “Pharmacodynamic characterization of ceftobiprole in experimental pneumonia caused by phenotypically diverse Staphylococcus aureus strains” (Antimicrob Agents Chemother, 2008).
